Source: ChEMBL document CHEMBL1932986, “Synthesis and in vitro antimycobacterial activity of compounds derived from (R)- and (S)-2-amino-1-butanol - The crucial role of the configuration” (Eur J Med Chem, 2012)
Values after ≈ are worked out from the molar mass of the structure shown. Active and inactive are the calls of the source. The calls are words filed in the database; no cut-off is given here.

How the values were obtained:
[1] = test system: Penicillium chrysogenum; test: Antifungal activity against Penicillium chrysogenum CECT 2802 at 50 mg/ml after 72 hrs by agar diffusion test; format: functional; settings: CECT 2802, 72 h, read-out: DIZ
Outline: (§1)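 Agar diffusion: yeasts grown on yeast peptone dextrose agar and fungi on potato dextrose agar. Wells are filled with […] of compound solution in DMSO at various concentrations, and the clear-zone diameter is measured. Bracketed values give the lowest concentration (mg/ml) that produces a zone >11 mm. A first screen is run at 50 mg/ml.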

[2] = test system: Saccharomyces cerevisiae; test: Antifungal activity against Saccharomyces cerevisiae ATCC 9763 assessed as concentration required to produce >11 mm of zone of inhibition after 72 hrs by agar diffusion test; format: functional; outline: as §1
[3] = test system: Staphylococcus aureus; test: Antibacterial activity against Staphylococcus aureus NRRL B 313 at 50 mg/ml after 24 hrs by agar diffusion test; format: functional; settings: NRRL B 313, 24 h, read-out: DIZ
Outline: (§2)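 Agar diffusion: bacteria grown 24 h at 37 °C on nutrient agar. Wells in the agar are filled with […] of compound solution in DMSO at various concentrations. The diameter of the clear zone around the application point is measured. Bracketed values give the lowest concentration (mg/ml) that produces a zone >11 mm. A first screen is run at 50 mg/ml.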

[4] = test system: Bacillus mycoides; test: Antibacterial activity against Bacillus mycoides DSMZ 274 at 50 mg/ml after 24 hrs by agar diffusion test; format: functional; settings: DSMZ 274, 24 h, read-out: DIZ
Outline: (§3)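 Agar diffusion: wells in agar filled with […] DMSO solution of compound at various concentrations; diameter of clear zone around application point measured. Bacteria grown 24 h at 37 °C on nutrient agar. Compounds first screened at 50 mg/ml; those active then tested at lower concentrations. Bracketed value = lowest concentration (mg/ml) giving zone >11 mm, reported only if activity retained at ≤1.25 mg/ml.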

[5] = test system: Bacillus subtilis; test: Antibacterial activity against Bacillus subtilis ATCC 6633 assessed as concentration required to produce >11 mm of zone of inhibition after 24 hrs by agar diffusion test; format: functional; outline: as §3
[6] = test system: Micrococcus luteus; test: Antibacterial activity against Sarcina lutea ATCC 9341 assessed as concentration required to produce >11 mm of zone of inhibition after 24 hrs by agar diffusion test; format: functional; outline: as §3
[7] = test system: Bacillus; test: Antibacterial activity against Bacillus idosus B 241 at 2 mg/ml after 24 hrs by agar diffusion test; format: functional, organism-based; outline: as §3
[8] = test system: Escherichia coli; test: Antibacterial activity against Escherichia coli ATCC 8739 at 50 mg/ml after 24 hrs by agar diffusion test; format: functional; settings: ATCC 8739, 24 h, read-out: DIZ; outline: as §3
[9] = test system: Acinetobacter johnsonii; test: Antibacterial activity against Acinetobacter johnsonii ATCC 17909 at 50 mg/ml after 24 hrs by agar diffusion test; format: functional; settings: ATCC 17909, 24 h, read-out: DIZ; outline: as §3
[10] = test system: Priestia megaterium; test: Antibacterial activity against Bacillus megaterium NRRL 1353895 at 2 mg/ml after 24 hrs by agar diffusion test; format: functional, organism-based; outline: as §3
[11] = test system: Candida tropicalis; test: Antifungal activity against Candida tropicalis ATCC 20336 at 50 mg/ml after 72 hrs by agar diffusion test; format: functional; settings: ATCC 20336, 72 h, read-out: DIZ; outline: as §1
[12] = test system: Bacillus subtilis; test: Antibacterial activity against Bacillus subtilis ATCC 6633 at 2 mg/ml after 24 hrs by agar diffusion test; format: functional, organism-based; outline: as §3
[13] = test system: Bacillus subtilis; test: Antibacterial activity against Bacillus subtilis ATCC 6633 at 50 mg/ml after 24 hrs by agar diffusion test; format: functional; settings: ATCC 6633, 24 h, read-out: DIZ; outline: as §3
[14] = test system: Saccharomyces cerevisiae; test: Antifungal activity against Saccharomyces cerevisiae ATCC 9763 at 2 mg/ml after 72 hrs by agar diffusion test; format: functional, organism-based; outline: as §1
[15] = test system: Bacillus; test: Antibacterial activity against Bacillus idosus B 241 assessed as concentration required to produce >11 mm of zone of inhibition after 24 hrs by agar diffusion test; format: functional; outline: as §3
[16] = test system: Staphylococcus aureus; test: Antibacterial activity against Staphylococcus aureus NRRL B 313 assessed as concentration required to produce >11 mm of zone of inhibition after 24 hrs by agar diffusion test; format: functional; outline: as §2
[17] = test system: Priestia megaterium; test: Antibacterial activity against Bacillus megaterium NRRL 1353895 at 50 mg/ml after 24 hrs by agar diffusion test; format: functional; settings: NRRL 1353895, 24 h, read-out: DIZ; outline: as §3
[18] = test system: Acinetobacter johnsonii; test: Antibacterial activity against Acinetobacter johnsonii ATCC 17909 assessed as concentration required to produce >11 mm of zone of inhibition after 24 hrs by agar diffusion test; format: functional; outline: as §3
[19] = test system: Bacillus mycoides; test: Antibacterial activity against Bacillus mycoides DSMZ 274 at 2 mg/ml after 24 hrs by agar diffusion test; format: functional, organism-based; outline: as §3
[20] = test system: Micrococcus luteus; test: Antibacterial activity against Micrococcus luteus ATCC 9631 at 50 mg/ml after 24 hrs by agar diffusion test; format: functional; settings: ATCC 9631, 24 h, read-out: DIZ; outline: as §3
[21] = test system: Bacillus cereus; test: Antibacterial activity against Bacillus cereus ATCC 11778 at 50 mg/ml after 24 hrs by agar diffusion test; format: functional; settings: ATCC 11778, 24 h, read-out: DIZ; outline: as §3
[22] = test system: Bacillus cereus; test: Antibacterial activity against Bacillus cereus ATCC 11778 assessed as concentration required to produce >11 mm of zone of inhibition after 24 hrs by agar diffusion test; format: functional; outline: as §3
[23] = test system: Candida tropicalis; test: Antifungal activity against Candida tropicalis ATCC 20336 assessed as concentration required to produce >11 mm of zone of inhibition after 72 hrs by agar diffusion test; format: functional; outline: as §1
[24] = test system: Bacillus mycoides; test: Antibacterial activity against Bacillus mycoides DSMZ 274 assessed as concentration required to produce >11 mm of zone of inhibition after 24 hrs by agar diffusion test; format: functional; outline: as §3
[25] = test system: Escherichia coli; test: Antibacterial activity against Escherichia coli ATCC 8739 assessed as concentration required to produce >11 mm of zone of inhibition after 24 hrs by agar diffusion test; format: functional; outline: as §3
[26] = test system: Mycobacterium tuberculosis; test: Antimycobacterial activity against Mycobacterium tuberculosis H37Rv after 45 days; format: functional
Outline: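 Canetti proportion method. Compound in DMSO is added to Löwenstein–Jensen egg medium before coagulation (30 min, 85 °C), tested at three levels plus a lower one where needed. Tubes are inoculated with H37Rv at 10⁵ cells/ml and incubated 45 days at 37 °C. Colony counts versus drug-free control give percentage inhibition.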

[27] = test system: Candida tropicalis; test: Antifungal activity against Candida tropicalis ATCC 20336 at 2 mg/ml after 72 hrs by agar diffusion test; format: functional, organism-based; outline: as §1
[28] = test system: Staphylococcus aureus; test: Antibacterial activity against Staphylococcus aureus NRRL B 313 at 2 mg/ml after 24 hrs by agar diffusion test; format: functional, organism-based; outline: as §2
[29] = test system: Micrococcus luteus; test: Antibacterial activity against Micrococcus luteus ATCC 9631 at 2 mg/ml after 24 hrs by agar diffusion test; format: functional, organism-based; outline: as §3
[30] = test system: Micrococcus luteus; test: Antibacterial activity against Sarcina lutea ATCC 9341 at 2 mg/ml after 24 hrs by agar diffusion test; format: functional, organism-based; outline: as §3
[31] = test system: Bacillus cereus; test: Antibacterial activity against Bacillus cereus ATCC 11778 at 2 mg/ml after 24 hrs by agar diffusion test; format: functional, organism-based; outline: as §3
[32] = test system: Micrococcus luteus; test: Antibacterial activity against Sarcina lutea ATCC 9341 at 50 mg/ml after 24 hrs by agar diffusion test; format: functional; settings: ATCC 9341, 24 h, read-out: DIZ; outline: as §2
[33] = test system: Acinetobacter johnsonii; test: Antibacterial activity against Acinetobacter johnsonii ATCC 17909 at 2 mg/ml after 24 hrs by agar diffusion test; format: functional; outline: as §3
[34] = test system: Micrococcus luteus; test: Antibacterial activity against Micrococcus luteus ATCC 9631 assessed as concentration required to produce >11 mm of zone of inhibition after 24 hrs by agar diffusion test; format: functional; outline: as §3
[35] = test system: Priestia megaterium; test: Antibacterial activity against Bacillus megaterium NRRL 1353895 assessed as concentration required to produce >11 mm of zone of inhibition after 24 hrs by agar diffusion test; format: functional; outline: as §3
[36] = test system: Penicillium chrysogenum; test: Antifungal activity against Penicillium chrysogenum CECT 2802 at 2 mg/ml after 72 hrs by agar diffusion test; format: functional, organism-based; outline: as §1
[37] = test system: Saccharomyces cerevisiae; test: Antifungal activity against Saccharomyces cerevisiae ATCC 9763 at 50 mg/ml after 72 hrs by agar diffusion test; format: functional; settings: ATCC 9763, 72 h, read-out: DIZ; outline: as §1
[38] = test system: Escherichia coli; test: Antibacterial activity against Escherichia coli ATCC 8739 at 2 mg/ml after 24 hrs by agar diffusion test; format: functional, organism-based; outline: as §3
[39] = test system: Penicillium chrysogenum; test: Antifungal activity against Penicillium chrysogenum CECT 2802 assessed as concentration required to produce >11 mm of zone of inhibition after 72 hrs by agar diffusion test; format: functional; outline: as §1
[40] = test system: Bacillus; test: Antibacterial activity against Bacillus idosus B 241 at 50 mg/ml after 24 hrs by agar diffusion test; format: functional; settings: B 241, 24 h, read-out: DIZ; outline: as §3
[41] = test system: Saccharomyces cerevisiae; test: Antifungal activity against Saccharomyces cerevisiae ATCC 9763 at 12.5 mg/ml after 72 hrs by agar diffusion test; format: functional; settings: ATCC 9763, 72 h, read-out: DIZ; outline: as §1
[42] = test system: Candida tropicalis; test: Antifungal activity against Candida tropicalis ATCC 20336 at 25 mg/ml after 72 hrs by agar diffusion test; format: functional; settings: ATCC 20336, 72 h, read-out: DIZ
Outline: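 Yeast grown on yeast peptone dextrose agar; wells cut in the seeded agar are filled with compound solution in DMSO. Read-out is the diameter of the clear inhibition zone.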

Work on `CC[C@H](COC(C)=O)N1C(=O)C=CC1=O` yielded a zone of inhibition at 50000 µg/mL [1] of over 40 mm, an Activity [2] of 0.006 mg/mL and a zone of inhibition at 50000 µg/mL [3] of over 40 mm. The zone of inhibition at 50000 µg/mL [4] was 38 mm, the Activity [5] was 0.06 mg/mL and the Activity [6] was 0.06 mg/mL. For the same compound, the “diameter of the inhibition zone (DIZ)” value [7] was “inactive”, the zone of inhibition at 50000 µg/mL [8] was 29 mm and the zone of inhibition at 50000 µg/mL [9] was 39 mm. The “diameter of the inhibition zone (DIZ)” value [10] was “inactive”, the zone of inhibition at 50000 µg/mL [11] was over 40 mm and the “diameter of the inhibition zone (DIZ)” value [12] was “inactive”. The zone of inhibition at 50000 µg/mL [13] was 40 mm, the “diameter of the inhibition zone (DIZ)” value [14] was “inactive” and the Activity [15] was 0.06 mg/mL. The Activity [16] was 0.06 mg/mL, the zone of inhibition at 50000 µg/mL [17] was 40 mm and the Activity [18] was 0.06 mg/mL. For the same compound, the “diameter of the inhibition zone (DIZ)” value [19] was “inactive”, the zone of inhibition at 50000 µg/mL [20] was 38 mm and the zone of inhibition at 50000 µg/mL [21] was 40 mm. The Activity [22] was 0.0125 mg/mL, the Activity [23] was 0.006 mg/mL and the Activity [24] was 0.06 mg/mL. For the same compound, the Activity [25] was 1.25 mg/mL, the MIC [26] was 23.7 µM (≈ 5 µg/mL) and the “diameter of the inhibition zone (DIZ)” value [27] was “inactive”. For the same compound, the “diameter of the inhibition zone (DIZ)” value [28] was “inactive”, the “diameter of the inhibition zone (DIZ)” value [29] was “inactive” and the “diameter of the inhibition zone (DIZ)” value [30] was “inactive”. The “diameter of the inhibition zone (DIZ)” value [31] was “inactive”, the zone of inhibition at 50000 µg/mL [32] was 38 mm and the “diameter of the inhibition zone (DIZ)” value [33] was “inactive”. The Activity [34] was 0.3 mg/mL, the Activity [35] was 0.06 mg/mL and the “diameter of the inhibition zone (DIZ)” value [36] was “inactive”. The zone of inhibition at 50000 µg/mL [37] was over 40 mm, the “diameter of the inhibition zone (DIZ)” value [38] was “inactive” and the Activity [39] was 0.0125 mg/mL. The zone of inhibition at 50000 µg/mL [40] was 35 mm.

With `CCC(C)n1ncn(-c2ccc(N3CCN(c4ccc(OCC5COC(Cn6cncn6)(c6ccc(Cl)cc6Cl)O5)cc4)CC3)cc2)c1=O` (configuration not stated) [ITRACONAZOLE] the zone of inhibition at 12500 µg/mL [41] was 30 mm.

With `OC(Cn1cncn1)(Cn1cncn1)c1ccc(F)cc1F` [FLUCONAZOLE] the zone of inhibition at 25000 µg/mL [42] was 35 mm.
